High-throughput results (PubChem BioAssay)
T cruzi inh: inhibitors of intracellular T. cruzi growth, primary screen, luminescence, NIH3T3 host cells | T. cruzi beta-gal in NIH3T3, 90 h | inhibition, % (concentration not given with the values) | 300,000 compounds, 1.4% hits | AID 1885, 2009;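 active means mean inhibition across valid replicates above about 55%, limit read from the data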;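 further: signal also drops with host cell toxicity which is not excluded here; 0% = plate median of DMSO wells and 100% = zero luminescence signal; higher percent means less beta-gal luminescence so fewer parasites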
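compound dosing = single 50 nL compound addition per well in DMSO | material = NIH/3T3 host cells with β-galactosidase reporter T. cruzi | input = 5,000 host fibroblasts per well | timing = ≥90 h infection period, 3 h prior cell attachment | read-out basis = percent inhibition of parasite-derived β-gal signal | detection = GalScreen β-gal luminescence, detergent lysis, 60 min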
NRP1-CendR mod: modulators of CendR peptide binding to NRP-1, primary screen, biochemical, fluorescence polarization, uHTS. FAM-RPARPAR peptide binding to NRP-1. inhibition, % at 25 µM. 360,000 compounds, 0.85% hits;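 active means inhibition or corrected inhibition above about 18%, plus a signal ratio from 0.5 to 1.5, limit read from the data, passing the limit was not always enough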
Target sequence (O14786 whole entry, looked up): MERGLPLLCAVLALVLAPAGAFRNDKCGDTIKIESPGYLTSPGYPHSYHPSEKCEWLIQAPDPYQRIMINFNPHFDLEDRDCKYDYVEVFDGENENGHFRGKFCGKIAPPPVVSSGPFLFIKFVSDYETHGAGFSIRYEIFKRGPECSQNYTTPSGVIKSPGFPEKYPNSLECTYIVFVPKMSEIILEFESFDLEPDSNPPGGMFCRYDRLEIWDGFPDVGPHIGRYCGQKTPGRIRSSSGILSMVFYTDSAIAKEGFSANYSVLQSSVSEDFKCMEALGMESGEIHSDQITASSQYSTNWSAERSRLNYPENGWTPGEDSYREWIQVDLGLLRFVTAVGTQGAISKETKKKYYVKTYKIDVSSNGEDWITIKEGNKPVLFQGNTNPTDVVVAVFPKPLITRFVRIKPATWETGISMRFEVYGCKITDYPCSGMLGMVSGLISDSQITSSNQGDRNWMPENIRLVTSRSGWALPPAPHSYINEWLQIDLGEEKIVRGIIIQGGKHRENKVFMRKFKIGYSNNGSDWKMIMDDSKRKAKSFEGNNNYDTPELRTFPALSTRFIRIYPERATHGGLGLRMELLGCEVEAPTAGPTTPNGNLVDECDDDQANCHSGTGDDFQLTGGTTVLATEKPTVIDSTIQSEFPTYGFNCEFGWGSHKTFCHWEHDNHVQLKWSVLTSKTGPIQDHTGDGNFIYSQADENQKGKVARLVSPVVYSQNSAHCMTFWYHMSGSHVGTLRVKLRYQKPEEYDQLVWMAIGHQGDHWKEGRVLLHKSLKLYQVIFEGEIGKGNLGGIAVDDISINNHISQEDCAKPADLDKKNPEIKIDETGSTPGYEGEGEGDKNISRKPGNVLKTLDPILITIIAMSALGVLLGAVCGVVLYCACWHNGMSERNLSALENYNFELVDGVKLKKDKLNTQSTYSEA
HIF activator: HIF pathway transcriptional activators, primary screen, cell-based, U2OS HRE-luciferase, luminescence; U2OS HRE-luciferase reporter; normalized: DMSO 0%, desferrioxamine 100%; activation, % at 7.5 µM (by protocol); 300,000 compounds, 0.32% hits;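 active means mean activation of at least 10% of the iron chelator positive control signal, with at least half of replicates also reaching 10%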
V-ATPase pH: regulators of yeast V-ATPase proton pumping, primary screen, pHLuorin cytosolic pH fluorescence. 350,000 compounds, 0.37% hits. response, % at 10 µM. AID 504577, 2011. S. cerevisiae; in the data active means response mostly above about 7.3%, no sharp cut-off; inactive means mostly below about 5.4%; further: actives read high
AI-2 QS modul: Vibrio harveyi AI-2 quorum sensing modulators, primary screen, JMH597 strain, luminescence/OD600 ratio | 300,000 compounds, 0.4% hits | AID 2094, 2009 | Vibrio harveyi JMH597 AI-2 luminescence/OD600 ratio, 9 h; hits give low values; strain lacks LuxN and CqsS sensors; 0 = neutral-control median | activity change, % at 7.5 µM; in the data active means activity change below about -75%, passing the limit was not always enough;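 further: luminescence divided by OD600 gain over 9 h not by final OD600 alone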
Yeast superoxide: reduction of superoxide in aged yeast, primary screen, HTS. AID 2690, 2010. 330,000 compounds, 0.18% hits. superoxide response (% of plate mean), % at 10 µM. S. cerevisiae aged cells, superoxide DHE fluorescence; hits give low values;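 active means superoxide response under a set limit, about three screen SD below normal, cut at about 65% in these data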;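 further: yeast aged for seven days with compound at 30 °C before DHE staining; 100% = average MFI of all compound-treated wells on the plate with controls excluded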
An asterisk follows results filed as active; . = no result given; ! = a repeat was not active. An excerpt weighted towards active compounds, which were near 3% of everything screened.

SMILES | T cruzi inh | NRP1-CendR mod | HIF activator | V-ATPase pH | AI-2 QS modul | Yeast superoxide
COCC(O)CSc1c([N+](=O)[O-])nc(C)n1Cc1ccc(OC)c([N+](=O)[O-])c1 (centres undefined) | 11 | 7 | 0 | -1 | 13 | 102
COC(=O)c1ccc(S(=O)(=O)NNC(=O)c2ccc(S(=O)(=O)N3CCCCC3)cc2)cc1 | -10 | 2 | 0 | -4 | 20 | 115
CC(Oc1ccc(Br)cc1)C(=O)NNC(=O)CCN1CCN(c2ccccc2)CC1 (centres undefined) | -16 | 1 | 0 | 1 | -92* | 105
O=C(c1cnn2c(C(F)(F)F)cc(-c3cccs3)nc12)N1CCN(Cc2ccccc2)CC1 | 75* | 6 | -2 | 2 | -4 | 92
Clc1ccc2c(N/N=C/c3cccnc3)ccnc2c1 | 65* | -7 | 1 | -2 | 34 | 92
CCC(C)NC(=O)CSc1ncnc2sccc12 (centres undefined) | -7 | -17 | 0 | -1 | 4 | 108
CC(Oc1ccccc1)C(=O)Nc1cccc(NC(=O)c2ccco2)c1 (centres undefined) | -1 | -3 | 0 | -5 | 12 | 95
CC(NC(=O)c1ccc(Br)o1)c1ccc(-n2ccnc2)cc1 (centres undefined) | . | 4 | . | 1 | . | 115
CCOC(=O)CN(C)C(=O)CCc1nnc(-c2ccsc2)o1 | -7 | 12 | 1 | 1 | 7 | 77
O=C(c1cc2ccccc2o1)N1CCN(S(=O)(=O)c2c(F)cccc2F)CC1 | . | 33* | . | -1 | . | 119
OC(CNCc1ccccc1)c1ccccc1 (centres undefined) | 14 | 0 | 0 | -3 | 26 | 111
O=C(CCOc1ccccc1)Nc1ccc([N+](=O)[O-])cc1 | 3 | 5 | 0 | 5 | -79* | 114
O=C(NN=Cc1c(O)ccc2ccccc12)c1ccncc1 | . | 144 | . | -4 | . | .
O=C(NC(c1ccc(Cl)cc1)c1cc(Cl)c2cccnc2c1O)c1cccnc1 (centres undefined) | 58* | -7 | 0 | 0 | 34 | 122
Cc1ccc(NC(=S)N=Nc2c(O)n(C)c3ccc(S(=O)(=O)N4CCOCC4)cc23)cc1 | 44 | 4 | 0 | 1 | 3 | .
CCOC(=O)N1CCN(C(=O)c2cc(COc3ccc(OC)cc3Cl)on2)CC1 | 17 | 25* | 1 | 1 | -8 | 96
O=C1CC(NS(=O)(=O)c2ccc([N+](=O)[O-])cc2)CN1c1ccc(Cl)cc1 (centres undefined) | 62* | 13 | 0 | 0 | 35 | 111
CC(C)(C)Cc1nnc(NC(=O)CN2C(=O)c3ccccc3C2=O)s1 | 0 | -6 | 0 | -4 | 13 | 100
CCCc1c(C)nc(N2CCN(c3ccccc3OC)CC2)[nH]c1=O | 10 | 32* | 0 | 0 | 14 | 100
CC(C)Oc1ccc(Cn2c(=O)sc3ccccc32)cc1 | 16 | -4 | 0 | -1 | 29 | 93
CN(C)CCOC(=O)C1(c2ccccc2)CCOCC1 | -11 | 24*! | 1 | 2 | 14 | 71
Cc1noc(C)c1-c1ccc(C(=O)NCC2CC2)c2occc12 | . | -14 | . | . | . | .
Cc1ccc(C)c(Cc2c(C)nc3c(C(=O)NCc4ccc5c(c4)OCO5)cnn3c2C)c1 | 68* | . | -1 | . | 3 | 88
COc1ccc(C(=O)C2CCCN(Cc3sc(N4CCCC4)nc3Cl)C2)c(OC)c1 (centres undefined) | 63* | -3 | 0 | -4 | 26 | 101
Cc1nc(N)c(Cc2ccccc2F)c(N)n1 | -3 | 3 | 0 | 3 | 18 | 94
SMILES | T cruzi inh | NRP1-CendR mod | HIF activator | V-ATPase pH | AI-2 QS modul | Yeast superoxide
COc1ccc(NC(=S)NC2CC3CCC(C2)N3Cc2ccco2)cc1 (centres undefined) | -13 | 21* | 0 | 0 | -1 | 98
Cc1ccc(C(=O)NC(Cc2ccccc2C(F)(F)F)C(=O)O)cc1 (centres undefined) | . | 14 | . | -4 | . | 101
C#CCOCCOCCOCCNc1nc(N2CCN(C(=O)CCCCCCCCCCNC(=O)[C@H](CCCCN)n3cc(C[C@@H](C)CC)nn3)CC2)nc(N2CCN(C(=O)CCCCCCCCCCNC(=O)[C@H](CCCN=C(N)N)n3cc(C[C@@H](C)CC)nn3)CC2)n1 | . | 40* | . | -8 | . | 104
Cc1cc(Cl)n2c(nc3ccccc32)c1C#N | 71* | -16 | 2 | -35 | 14 | .
Cc1ccc(O)c(NC(=O)C2CCCCC2)c1 | -18 | -3 | 1 | -2 | 14 | 99
O=C1c2ccccc2CN1CCNS(=O)(=O)c1ccc(Cl)cc1 | -11 | -6 | 0 | 6 | -6 | 110
O=C1CCCc2ccccc2N1Cc1ccc(F)cc1 | -5 | 10 | 42* | 5 | 2 | 104
NC(=O)c1c(NC(=O)CCCn2cnc([N+](=O)[O-])n2)sc2c1CCCC2 | 60* | -4 | 0 | 4 | 16 | 116
Cc1ccc(-n2ncc3c(=O)n(CC(=O)N4CCN(c5ccccc5)CC4)cnc32)cc1C | 7 | -6 | 0 | -1 | 10 | 91
COc1cc(OC)c(OC)cc1/C=C1\CC(C)C/C(=C\c2cc(OC)c(OC)cc2OC)C1=O (centres undefined) | 59* | -141 | 3 | -1 | 18 | 94
COc1ccc(NS(=O)(=O)c2cccc(NC(=O)COc3ccc(OC)cc3)c2)cc1 | -11 | 6 | 0 | -2 | -83* | 66
Cc1cc(C)c2nc(NNC(=O)c3ccc(S(=O)(=O)N4CC(C)CC(C)C4)cc3)sc2c1 (centres undefined) | 62* | 0 | 5 | 6 | 37 | 107
Cc1c(N=Cc2ccc[nH]2)c(=O)n(-c2ccccc2)n1C | -3 | -21 | 0 | 6 | 25 | 126
C#CCOCCOCCOCCNc1nc(N2CCN(C(=O)CCCCCCCCCCNC(=O)Cn3cc(CCCCCN)nn3)CC2)nc(N2CCN(C(=O)CCCCCCCCCCNC(=O)Cn3cc(C[C@@H](C)O)nn3)CC2)n1 | . | -2 | . | 8.6* | . | 101
Cn1nc(C(C)(C)C)cc1N1C(=O)CCC1(C)C(=O)Nc1ccc2ccccc2c1 (centres undefined) | . | 24* | . | . | . | .
COc1ccc(/C=C/c2nc3ccccc3c(=O)n2-c2cccc(C(=O)O)c2)cc1 | 3 | 0 | 0 | -2 | 14 | 89
CCOc1ccc(NC(N)=O)cc1 | -2 | 11 | . | 1 | 2 | 107
COc1ccc2[nH]c(C(=O)N(Cc3ccccn3)Cc3ccccn3)cc2c1 | -3 | -17 | -1 | 37* | 20 | 116
CC(=O)Nc1ccc(S(=O)(=O)c2ccc(N)cc2)cc1 | -20 | 12 | 0 | -3 | 33 | 112
COc1cccc(-c2ncc3ccccc3c2COC(=O)c2ccc(C(F)(F)F)cc2)c1 | . | 29* | . | 4 | . | 89
